{
  "source": "ChEMBL document CHEMBL1123493",
  "about": "“Synthesis and antiviral activity of the carbocyclic analogues of 5-ethyl-2'-deoxyuridine and of 5-ethynyl-2'-deoxyuridine” (1986)",
  "key": {"Oryctolagus cuniculus [1]": {"species_on_record": "Oryctolagus cuniculus", "assay": "Compound was tested for the inhibition of the replication of herpes simplex virus in vero cells of HSV-2 strain MS in rabbit kidney cells", "format": "functional"}, "Oryctolagus cuniculus [2]": {"species_on_record": "Oryctolagus cuniculus", "assay": "Compound was evaluated for antiviral activity against HSV-2 strain MS in rabbit kidney cells", "format": "functional"}, "Oryctolagus cuniculus [3]": {"species_on_record": "Oryctolagus cuniculus", "assay": "Compound was evaluated for antiviral activity against Herpes Simplex Virus (HSV-1 strain 377) in rabbit kidney cells", "format": "functional"}, "Oryctolagus cuniculus [4]": {"species_on_record": "Oryctolagus cuniculus", "assay": "Compound was tested for the inhibition of the replication of herpes simplex virus (HSV-I strain 377) in rabbit kidney cells", "format": "functional"}, "Vero [5]": {"system": "Vero", "assay": "Compound was evaluated for antiviral activity against Herpes Simplex Virus (HSV-2 strain MS) in vero cells in exp. no. 3", "format": "functional, Chlorocebus sabaeus", "summary_of_the_method": "(§1)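 Inhibition of virus-induced cytopathogenic effect was measured in Vero cells infected with TK⁺ HSV-1 strain 377 or TK⁺ HSV-2 strain MS, using a modified Ehrlich method. Activity is given as a virus rating, which weights both the degree of CPE inhibition and the cytotoxicity of the compound. Potency is given as the minimum inhibitory concentration (MIC₅₀).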"}, "Vero [6]": {"system": "Vero", "assay": "Compound was evaluated for antiviral activity against Herpes Simplex Virus (HSV-1 strain 377) in vero cells in exp. no. 3", "format": "functional, Chlorocebus sabaeus", "summary_of_the_method": "as §1"}, "Vero [7]": {"system": "Vero", "assay": "Compound was tested for the inhibition of the replication of herpes simplex virus (HSV-I strain 377) in vero cells in exp. no. 3", "format": "functional", "settings": "Chlorocebus sabaeus", "summary_of_the_method": "as §1"}, "Vero [8]": {"system": "Vero", "assay": "Compound was evaluated for antiviral activity against Herpes Simplex virus (HSV-1 strain 377) in exp. no. 2", "format": "functional, Chlorocebus sabaeus"}, "Vero [9]": {"system": "Vero", "assay": "Compound was evaluated for antiviral activity against Herpes Simplex virus (HSV-2 strain MS) in exp. no. 1", "format": "functional, Chlorocebus sabaeus"}, "Vero [10]": {"system": "Vero", "assay": "Compound was evaluated for antiviral activity against Herpes Simplex virus (HSV-2 strain MS) in exp. no. 2", "format": "functional, Chlorocebus sabaeus"}, "Vero [11]": {"system": "Vero", "assay": "Compound was tested for the inhibition of the replication of herpes simplex virus (HSV-I strain 377) in vero cells of in exp. no. 1", "format": "functional", "settings": "Chlorocebus sabaeus", "summary_of_the_method": "as §1"}, "Vero [12]": {"system": "Vero", "assay": "Compound was tested for the inhibition of the replication of herpes simplex virus (HSV-I strain 377) in vero cells of in exp. no. 2", "format": "functional", "settings": "Chlorocebus sabaeus", "summary_of_the_method": "as §1"}, "Vero [13]": {"system": "Vero", "assay": "Compound was evaluated for antiviral activity against Herpes Simplex Virus (HSV-1 strain 377) in vero cells in exp. no. 1", "format": "functional, Chlorocebus sabaeus", "summary_of_the_method": "as §1"}, "Vero [14]": {"system": "Vero", "assay": "Compound was tested for the inhibition of the replication of herpes simplex virus (HSV-2 strain MS) in vero cells in exp. no.1", "format": "functional", "settings": "Chlorocebus sabaeus", "summary_of_the_method": "as §1"}, "Vero [15]": {"system": "Vero", "assay": "Compound was tested for the inhibition of the replication of herpes simplex virus (HSV-2 strain MS) in vero cells in exp. no.2", "format": "functional", "settings": "Chlorocebus sabaeus", "summary_of_the_method": "as §1"}, "Vero [16]": {"system": "Vero", "assay": "Compound was tested for the inhibition of the replication of herpes simplex virus (HSV-I strain 377) in vero cells in exp. no. 1", "format": "functional", "settings": "Chlorocebus sabaeus", "summary_of_the_method": "as §1"}, "Vero [17]": {"system": "Vero", "assay": "Compound was evaluated for antiviral activity against Herpes Simplex Virus (HSV-1 strain 377) in vero cells in exp. no.1", "format": "functional, Chlorocebus sabaeus", "summary_of_the_method": "as §1"}, "Vero [18]": {"system": "Vero", "assay": "Compound was evaluated for antiviral activity against Herpes Simplex Virus (HSV-2 strain MS) in vero cells in exp. no.2", "format": "functional, Chlorocebus sabaeus", "summary_of_the_method": "as §1"}, "Vero [19]": {"system": "Vero", "assay": "Compound was tested for the inhibition of the replication of herpes simplex virus (HSV-I strain 377) in vero cells in exp. no.1", "format": "functional", "settings": "Chlorocebus sabaeus", "summary_of_the_method": "as §1"}, "Vero [20]": {"system": "Vero", "assay": "Compound was evaluated for antiviral activity against Herpes Simplex Virus (HSV-2 strain MS) in vero cells in exp. No. 2", "format": "functional, Chlorocebus sabaeus", "summary_of_the_method": "as §1"}, "Vero [21]": {"system": "Vero", "assay": "Compound was evaluated for antiviral activity against Herpes Simplex Virus (HSV-1 strain 377) in vero cells in exp. No. 2", "format": "functional, Chlorocebus sabaeus", "summary_of_the_method": "as §1"}, "Vero [22]": {"system": "Vero", "assay": "(§2) Compound was tested for the inhibition of the replication of herpes simplex virus (HSV-2 strain MS) in vero cells in exp. No. 2", "format": "functional", "settings": "Chlorocebus sabaeus", "summary_of_the_method": "as §1"}, "Vero [23]": {"system": "Vero", "assay": "Compound was tested for the inhibition of the replication of herpes simplex virus (HSV-I strain 377) in vero cells in exp. No. 2", "format": "functional", "settings": "Chlorocebus sabaeus", "summary_of_the_method": "as §1"}, "Vero [24]": {"system": "Vero", "assay": "as §2", "format": "functional", "settings": "Chlorocebus sabaeus", "summary_of_the_method": "as §1", "remark": "listed apart in the source"}, "Vero [25]": {"system": "Vero", "assay": "Compound was evaluated for antiviral activity against Herpes Simplex Virus (HSV-2 strain MS) in vero cells in exp. No. 1", "format": "functional, Chlorocebus sabaeus", "summary_of_the_method": "as §1"}, "Vero [26]": {"system": "Vero", "assay": "Compound was evaluated for antiviral activity against Herpes Simplex Virus (HSV-2 strain MS) in vero cells in exp. No. 3", "format": "functional, Chlorocebus sabaeus", "summary_of_the_method": "as §1"}, "Vero [27]": {"system": "Vero", "assay": "Compound was tested for the inhibition of the replication of herpes simplex virus (HSV-I strain 377) in vero cells of in exp. No. 1", "format": "functional", "settings": "Chlorocebus sabaeus", "summary_of_the_method": "as §1"}, "Vero [28]": {"system": "Vero", "assay": "Compound was evaluated for antiviral activity against Herpes Simplex Virus (HSV-1 strain 377) in vero cells in exp. No. 1", "format": "functional, Chlorocebus sabaeus", "summary_of_the_method": "as §1"}, "Vero [29]": {"system": "Vero", "assay": "Compound was tested for the inhibition of the replication of herpes simplex virus (HSV-2 strain MS) in vero cells in exp. No. 1", "format": "functional", "settings": "Chlorocebus sabaeus", "summary_of_the_method": "as §1"}, "Vero [30]": {"system": "Vero", "assay": "Compound was tested for the inhibition of the replication of herpes simplex virus (HSV-2 strain MS) in vero cells in exp. No. 3", "format": "functional", "settings": "Chlorocebus sabaeus", "summary_of_the_method": "as §1"}, "Vero [31]": {"system": "Vero", "assay": "Compound was tested for the inhibition of the replication of herpes simplex virus (HSV-I strain 377) in vero cells in exp. No. 1", "format": "functional", "settings": "Chlorocebus sabaeus", "summary_of_the_method": "as §1"}, "Vero [32]": {"system": "Vero", "assay": "Compound was tested for the inhibition of the replication of herpes simplex virus (HSV-I strain 377) in vero cells in exp. No. 3", "format": "functional", "settings": "Chlorocebus sabaeus", "summary_of_the_method": "as §1"}, "Vero [33]": {"system": "Vero", "assay": "Compound was evaluated for antiviral activity against Herpes Simplex Virus (HSV-1 strain 377) in vero cells in exp. No. 3", "format": "functional, Chlorocebus sabaeus", "summary_of_the_method": "as §1"}},
  "note": "Values joined by “and” are separate entries in the source; they are usually repeats but may differ in a detail not shown here. Equal values may be shown once.",
  "data": [
    {"smiles": "Cc1cn([C@@H]2C[C@H](CO)[C@@H](O)C2)c(=O)[nH]c1=O", "values": [
      {"measurement": "MIC50", "setting": "Oryctolagus cuniculus [1]", "result": 7, "unit": "µg/mL"},
      {"measurement": "VR", "setting": "Oryctolagus cuniculus [2]", "result": 3.2},
      {"measurement": "VR", "setting": "Oryctolagus cuniculus [3]", "result": 5.4},
      {"measurement": "MIC50", "setting": "Oryctolagus cuniculus [4]", "result": 0.8, "unit": "µg/mL"}
    ]},
    {"smiles": "C[Si](C)(C)CCc1cn([C@H]2C[C@H](O)[C@@H](CO)O2)c(=O)[nH]c1=O", "values": [
      {"measurement": "VR", "setting": "Vero [5]", "result": 0.1},
      {"measurement": "VR", "setting": "Vero [6]", "result": 0.5},
      {"measurement": "MIC50", "setting": "Vero [7]", "result": "320 µg/mL and 980 µM"}
    ]},
    {"smiles": "CC(=O)OC[C@H]1O[C@@H](n2cc(C#C[Si](C)(C)C)c(=O)[nH]c2=O)C[C@@H]1OC(C)=O", "values": [
      {"measurement": "VR", "setting": "Vero [5]", "result": 0},
      {"measurement": "VR", "setting": "Vero [6]", "result": 0}
    ]},
    {"smiles": "CCc1cn(C2CC(O)C(CO)C2)c(=O)[nH]c1=O", "note": "(stereo not given)", "values": [
      {"measurement": "VR", "setting": "Vero [8]", "result": 2.1},
      {"measurement": "VR", "setting": "Vero [9]", "result": 1.1},
      {"measurement": "VR", "setting": "Vero [10]", "result": 1.1},
      {"measurement": "MIC50", "setting": "Vero [11]", "result": 45, "unit": "µg/mL"},
      {"measurement": "MIC50", "setting": "Vero [12]", "result": "70 µg/mL and 270 µM"},
      {"measurement": "VR", "setting": "Vero [13]", "result": 2.4},
      {"measurement": "MIC50", "setting": "Vero [14]", "result": "230 µg/mL and 890 µM"},
      {"measurement": "MIC50", "setting": "Vero [15]", "result": "180 µg/mL and 700 µM"},
      {"measurement": "MIC50", "setting": "Vero [16]", "result": 170, "unit": "µM"}
    ]},
    {"smiles": "C#Cc1cn(C2CC(O)C(CO)C2)c(=O)[nH]c1=O", "note": "(stereo not given)", "values": [
      {"measurement": "VR", "setting": "Vero [17]", "result": 0.9},
      {"measurement": "VR", "setting": "Vero [18]", "result": 1.1},
      {"measurement": "MIC50", "setting": "Vero [15]", "result": "210 µg/mL and 830 µM"},
      {"measurement": "MIC50", "setting": "Vero [19]", "result": "250 µg/mL and 990 µM"}
    ]},
    {"smiles": "CCc1cn([C@H]2C[C@H](O)[C@@H](CO)O2)c(=O)[nH]c1=O", "note": "[EDOXUDINE]", "values": [
      {"measurement": "VR", "setting": "Vero [20]", "result": 2.2},
      {"measurement": "VR", "setting": "Vero [21]", "result": 2.3},
      {"measurement": "MIC50", "setting": "Vero [22]", "result": 37, "unit": "µg/mL"},
      {"measurement": "MIC50", "setting": "Vero [23]", "result": "20 µg/mL and 80 µM"},
      {"measurement": "MIC50", "setting": "Vero [24]", "result": 140, "unit": "µM"}
    ]},
    {"smiles": "Nc1ncnc2c1ncn2[C@@H]1O[C@H](CO)[C@@H](O)[C@@H]1O", "note": "[VIDARABINE]", "values": [
      {"measurement": "VR", "setting": "Vero [25]", "result": 1.7},
      {"measurement": "VR", "setting": "Vero [20]", "result": 1.3},
      {"measurement": "VR", "setting": "Vero [26]", "result": 1.2},
      {"measurement": "MIC50", "setting": "Vero [27]", "result": 18, "unit": "µg/mL"},
      {"measurement": "VR", "setting": "Vero [28]", "result": 2.1},
      {"measurement": "VR", "setting": "Vero [21]", "result": 2},
      {"measurement": "MIC50", "setting": "Vero [29]", "result": "22 µg/mL and 80 µM"},
      {"measurement": "MIC50", "setting": "Vero [22]", "result": "45 µg/mL and 170 µM"},
      {"measurement": "MIC50", "setting": "Vero [30]", "result": "24 µg/mL and 90 µM"},
      {"measurement": "MIC50", "setting": "Vero [31]", "result": 70, "unit": "µM"},
      {"measurement": "MIC50", "setting": "Vero [23]", "result": "15 µg/mL and 60 µM"},
      {"measurement": "MIC50", "setting": "Vero [32]", "result": "5 µg/mL and 20 µM"},
      {"measurement": "VR", "setting": "Vero [33]", "result": 2.4}
    ]}
  ]
}
